Data reported in ChEMBL document CHEMBL1146772, “Design, synthesis, and structure-activity relationship of new isobenzofuranone ligands of protein kinase C” (Bioorg Med Chem Lett, 2004).

Key:
[1] = target: T1, Protein kinase C alpha type (Homo sapiens, UniProt P17252); test: Binding affinity for protein kinase C alpha
[2] = target: T1, Protein kinase C alpha type; test: Displacement of [3H]PDBu from PKC alpha at 100 uM; range 20 to 40
Method in brief: (§1)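 Competitive [3H]PDBu binding to recombinant human PKCα (Sf9-expressed), 4.3-4.8 nM, in 50 mM Tris-HCl pH 7.5 containing 4 mM CaCl2, 100 µg/mL sonicated phosphatidylserine, 4 mg/mL BSA and 10 nM [3H]PDBu. Incubation 2 h at 0 °C, then filtration on PEI-treated glass-fiber filters and scintillation counting. 10 µM TPA defined background/nonspecific binding. Ki derived using [3H]PDBu Kd 0.19 nM (Scatchard).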

[3] = target: T1, Protein kinase C alpha type; test: Displacement of [3H]PDBu from PKC alpha at 100 uM; range 0 to 20; method in brief: as §1
[4] = target: T1, Protein kinase C alpha type; test: Displacement of [3H]PDBu from PKC alpha at 100 uM; range 60 to 80; method in brief: as §1
[5] = target: T1, Protein kinase C alpha type; test: Displacement of [3H]PDBu from PKC alpha at 100 uM.; method in brief: as §1
[6] = target: T1, Protein kinase C alpha type; test: Displacement of [3H]PDBu from PKC alpha at 100 uM; range 40 to 60; method in brief: as §1

| Structure (SMILES) | Ki [1] | other results |
| --- | --- | --- |
| CCCCCCCCCCCCOc1cccc2c1C(=O)O[C@@]2(CO)COC(C)=O | 0.54 µM | inhibition [2]: 35% |
| CCCCCCCCCCOc1cccc2c1C(=O)O[C@@]2(CO)COC(C)=O | 0.122 µM | inhibition [2]: 21% |
| CC(=O)OC[C@@]1(CO)OC(=O)c2c(OCc3ccccc3)cccc21 | 0.54 µM | inhibition [3]: 9% |
| CCCCCCCCCCCCOc1cccc2c1C(=O)O[C@]2(CO)COC(C)=O | 0.54 µM | inhibition [4]: 75% |
| C=CCOC(=O)Oc1cccc2c1C(=O)O[C@]2(CO)COC(C)=O | 0.122 µM | inhibition [5]: 0% |
| CCCCCCCCCCOc1cccc2c1C(=O)O[C@]2(CO)COC(C)=O | 0.122 µM | inhibition [6]: 59% |
| CCCCCCCCCCCCOc1cccc2c1C(=O)O[C@@]2(CO)COC(=O)C(C)(C)C | 0.122 µM |  |
